Blank lines part the entries; values can stand above or below the molecule they belong to. The source made the active and inactive calls. The calls are words filed in the database; no cut-off is given here.
Assays:
[1] = target: Protein cereblon/E3 ubiquitin-protein ligase Mdm2 (Homo sapiens) (UniProt Q00987+Q96SW2); test: Induction of CRBN-mediated MDM2 degradation in human HeLa cells at 10 uM incubated for 12 hrs by Western blot analysis; format: cell-based
[2] = target: Protein cereblon/Bcl-2-like protein 1 (Homo sapiens) (UniProt Q07817+Q96SW2); test: Induction of CRBN-mediated Bcl-xl degradation in human HeLa cells at 10 uM incubated for 12 hrs by Western blot analysis; format: cell-based
Protein cereblon/Bcl-2-like protein 1 (Homo sapiens), sequence (Q07817 whole entry, looked up, the tested form may be a part): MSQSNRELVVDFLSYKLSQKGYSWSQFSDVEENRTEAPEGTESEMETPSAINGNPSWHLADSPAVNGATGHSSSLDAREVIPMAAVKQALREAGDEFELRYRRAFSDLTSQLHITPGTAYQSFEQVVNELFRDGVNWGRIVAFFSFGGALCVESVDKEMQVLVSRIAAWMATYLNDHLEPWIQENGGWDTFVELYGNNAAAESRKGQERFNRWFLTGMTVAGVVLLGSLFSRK
Protein cereblon/Bcl-2-like protein 1 (Homo sapiens), sequence (Q96SW2 whole entry, looked up, the tested form may be a part): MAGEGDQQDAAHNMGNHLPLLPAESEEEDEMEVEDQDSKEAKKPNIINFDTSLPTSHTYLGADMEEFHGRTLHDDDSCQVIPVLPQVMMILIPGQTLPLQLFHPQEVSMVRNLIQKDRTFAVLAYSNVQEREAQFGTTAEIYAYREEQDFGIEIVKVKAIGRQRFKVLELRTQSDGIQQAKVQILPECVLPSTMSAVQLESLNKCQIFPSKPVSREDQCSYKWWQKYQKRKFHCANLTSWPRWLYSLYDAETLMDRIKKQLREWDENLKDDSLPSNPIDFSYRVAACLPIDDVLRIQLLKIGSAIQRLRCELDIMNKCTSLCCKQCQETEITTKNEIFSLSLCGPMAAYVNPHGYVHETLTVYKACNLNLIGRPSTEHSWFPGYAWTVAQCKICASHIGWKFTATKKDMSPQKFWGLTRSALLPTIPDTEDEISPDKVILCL

[3] = target: Induced myeloid leukemia cell differentiation protein Mcl-1 (Homo sapiens, UniProt Q07820); test: Inhibition of biotinylated Bim peptide (81 to 106 residues) binding to His-tagged human Mcl-1 expressed in Escherichia coli BL21 (DE3) cells preincubated for 1 hr followed by biotinylated Bim peptide addition measured after 2 hrs by ELISA
Induced myeloid leukemia cell differentiation protein Mcl-1, sequence (Q07820 whole entry, the tested form may be a part): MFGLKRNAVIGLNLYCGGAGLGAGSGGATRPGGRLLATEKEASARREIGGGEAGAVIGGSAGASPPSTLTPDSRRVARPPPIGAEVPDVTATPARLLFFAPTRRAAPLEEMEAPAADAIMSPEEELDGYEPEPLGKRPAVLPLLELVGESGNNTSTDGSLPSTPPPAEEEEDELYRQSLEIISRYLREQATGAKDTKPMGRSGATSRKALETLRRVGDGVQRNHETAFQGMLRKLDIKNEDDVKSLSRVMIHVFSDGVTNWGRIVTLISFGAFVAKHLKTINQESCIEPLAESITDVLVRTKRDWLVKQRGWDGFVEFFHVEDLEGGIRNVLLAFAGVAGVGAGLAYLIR
Procedure, shortened: (§1)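 Inhibitor serially diluted (100–0.1 µM) from 10 mM DMSO stock, preincubated 1 h with 200 nM His-tagged protein in PBS (final DMSO 4%), then added 2 h to streptavidin plates holding biotin-Bim (plated at 0.09 mg/mL). Incubations at 4 °C. Detection with HRP anti-His, TMB 30 min, H2SO4 stop, A450. IC50 averaged from three independent experiments, with SD.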

[4] = target: Apoptosis regulator Bcl-2 (Homo sapiens, UniProt P10415); test: Inhibition of biotinylated Bim peptide (81 to 106 residues) binding to His-tagged human Bcl-2 expressed in Escherichia coli BL21 (DE3) cells preincubated for 1 hr followed by biotinylated Bim peptide addition measured after 2 hrs by ELISA; procedure, shortened: as §1
Apoptosis regulator Bcl-2, sequence (P10415 whole entry, the tested form may be a part): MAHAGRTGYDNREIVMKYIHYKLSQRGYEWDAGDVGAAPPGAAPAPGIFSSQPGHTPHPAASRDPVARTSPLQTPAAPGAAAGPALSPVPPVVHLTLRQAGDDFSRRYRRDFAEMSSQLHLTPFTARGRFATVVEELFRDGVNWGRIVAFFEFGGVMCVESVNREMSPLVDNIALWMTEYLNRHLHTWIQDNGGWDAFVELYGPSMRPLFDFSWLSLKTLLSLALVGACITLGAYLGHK

[5] = target: T1, Protein cereblon/Induced myeloid leukemia cell differentiation protein Mcl-1 (Homo sapiens, UniProt Q07820+Q96SW2); test: Induction of CRBN-mediated Mcl-1 degradation in human HeLa cells assessed as relative abundance at 10 uM after 12 hrs by Western blot analysis (reference value: 1); format: cell-based
T1 sequence (Q07820 whole entry, looked up): as the sequence (Q07820 whole entry, the tested form may be a part) above
T1 sequence (Q96SW2 whole entry, looked up): as the sequence (Q96SW2 whole entry, looked up, the tested form may be a part) above

[6] = target: T1, Protein cereblon/Induced myeloid leukemia cell differentiation protein Mcl-1; test: Induction of CRBN-mediated Mcl-1 degradation in human HeLa cells assessed as relative abundance at 1 uM after 12 hrs by Western blot analysis (reference value: 1); format: cell-based
[7] = target: T2, Protein cereblon/Apoptosis regulator Bcl-2 (Homo sapiens, UniProt P10415+Q96SW2); test: Induction of CRBN-mediated Bcl-2 degradation in human HeLa cells assessed as relative abundance at 10 uM after 12 hrs by Western blot analysis (reference value: 1); format: cell-based
Target sequence in this assay (P10415 whole entry, looked up): as the sequence (P10415 whole entry, the tested form may be a part) above
Target sequence in this assay (Q96SW2 whole entry, looked up): as the sequence (Q96SW2 whole entry, looked up, the tested form may be a part) above

[8] = target: T2, Protein cereblon/Apoptosis regulator Bcl-2; test: Induction of CRBN-mediated Bcl-2 degradation in human HeLa cells assessed as relative abundance at 1 uM after 12 hrs by Western blot analysis (reference value: 1); format: cell-based
Target sequence in this assay (P10415 whole entry, looked up): as the sequence (P10415 whole entry, the tested form may be a part) above
Target sequence in this assay (Q96SW2 whole entry, looked up): as the sequence (Q96SW2 whole entry, looked up, the tested form may be a part) above

[9] = target: T2, Protein cereblon/Apoptosis regulator Bcl-2; test: Induction of CRBN-mediated Bcl-2 degradation in human HeLa cells after 12 hrs by Western blot analysis; format: cell-based
Target sequence in this assay (P10415 whole entry, looked up): as the sequence (P10415 whole entry, the tested form may be a part) above
Target sequence in this assay (Q96SW2 whole entry, looked up): as the sequence (Q96SW2 whole entry, looked up, the tested form may be a part) above

[10] = target: T2, Protein cereblon/Apoptosis regulator Bcl-2; test: Induction of CRBN-mediated Bcl-2 degradation in human HeLa cells assessed as reduction in Bcl-2 level at 1 uM after 12 hrs by Western blot analysis relative to control; format: cell-based; set-up: scale not given: the % may be the effect or the level left
Target sequence in this assay (P10415 whole entry, looked up): as the sequence (P10415 whole entry, the tested form may be a part) above
Target sequence in this assay (Q96SW2 whole entry, looked up): as the sequence (Q96SW2 whole entry, looked up, the tested form may be a part) above

[11] = target: T2, Protein cereblon/Apoptosis regulator Bcl-2; test: Induction of CRBN-mediated Bcl-2 degradation in human HeLa cells assessed as reduction in Bcl-2 level at 10 uM after 12 hrs by Western blot analysis relative to control; format: cell-based; set-up: scale not given: the % may be the effect or the level left
Target sequence in this assay (P10415 whole entry, looked up): as the sequence (P10415 whole entry, the tested form may be a part) above
Target sequence in this assay (Q96SW2 whole entry, looked up): as the sequence (Q96SW2 whole entry, looked up, the tested form may be a part) above

[12] = target: T2, Protein cereblon/Apoptosis regulator Bcl-2; test: Induction of CRBN-mediated Bcl-2 degradation in human HeLa cells assessed as relative abundance at 3 uM after 12 hrs by Western blot analysis (reference value: 1); format: cell-based
Target sequence in this assay (P10415 whole entry, looked up): as the sequence (P10415 whole entry, the tested form may be a part) above
Target sequence in this assay (Q96SW2 whole entry, looked up): as the sequence (Q96SW2 whole entry, looked up, the tested form may be a part) above

[13] = target: T2, Protein cereblon/Apoptosis regulator Bcl-2; test: Induction of CRBN-mediated Bcl-2 degradation in human HeLa cells assessed as relative abundance at 0.3 uM after 12 hrs by Western blot analysis (reference value: 1); format: cell-based
[14] = target: T1, Protein cereblon/Induced myeloid leukemia cell differentiation protein Mcl-1; test: Induction of CRBN-mediated Mcl-1 degradation in human HeLa cells assessed as relative abundance at 0.1 uM after 12 hrs by Western blot analysis (reference value: 1); format: cell-based
[15] = target: T2, Protein cereblon/Apoptosis regulator Bcl-2; test: Induction of CRBN-mediated Bcl-2 degradation in human HeLa cells assessed as relative abundance at 0.1 uM after 12 hrs by Western blot analysis (reference value: 1); format: cell-based
[16] = target: T1, Protein cereblon/Induced myeloid leukemia cell differentiation protein Mcl-1; test: Induction of CRBN-mediated Mcl-1 degradation in human HeLa cells assessed as relative abundance at 0.3 uM after 12 hrs by Western blot analysis (reference value: 1); format: cell-based
[17] = target: T1, Protein cereblon/Induced myeloid leukemia cell differentiation protein Mcl-1; test: Induction of CRBN-mediated Mcl-1 degradation in human HeLa cells assessed as relative abundance at 3 uM after 12 hrs by Western blot analysis (reference value: 1); format: cell-based
[18] = target: T1, Protein cereblon/Induced myeloid leukemia cell differentiation protein Mcl-1; test: Induction of CRBN-mediated Mcl-1 degradation in human HeLa cells assessed as relative abundance at 10 uM measured at 2 hrs by Western blot analysis (reference value: 1); format: cell-based
Procedure, shortened: (§2)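 HeLa cells in DMEM with 10% FBS, exposed to 10 µM compound over a 0–24 h time course. Mcl-1 and Bcl-2 detected by immunoblot (NP-40 lysis, BCA-equalized SDS-PAGE, PVDF, ECL) and quantified relative to DMSO control; mean ± s.d., n=3 independent samples.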

[19] = target: T2, Protein cereblon/Apoptosis regulator Bcl-2; test: Induction of CRBN-mediated Bcl-2 degradation in human HeLa cells at 10 uM by Western blot analysis; format: cell-based; conditions: TDE = time-dependent effect
[20] = target: T1, Protein cereblon/Induced myeloid leukemia cell differentiation protein Mcl-1; test: Induction of CRBN-mediated Mcl-1 degradation in human HeLa cells assessed as relative abundance at 10 uM measured at 4 hrs by Western blot analysis (reference value: 1); format: cell-based; procedure, shortened: as §2
[21] = target: T1, Protein cereblon/Induced myeloid leukemia cell differentiation protein Mcl-1; test: Induction of CRBN-mediated Mcl-1 degradation in human HeLa cells assessed as relative abundance at 10 uM measured at 8 hrs by Western blot analysis (reference value: 1); format: cell-based; procedure, shortened: as §2
[22] = target: T2, Protein cereblon/Apoptosis regulator Bcl-2; test: Induction of CRBN-mediated Bcl-2 degradation in human HeLa cells assessed as relative abundance at 10 uM measured at 20 hrs by Western blot analysis (reference value: 1); format: cell-based; procedure, shortened: as §2
[23] = target: T1, Protein cereblon/Induced myeloid leukemia cell differentiation protein Mcl-1; test: Induction of CRBN-mediated Mcl-1 degradation in human HeLa cells assessed as relative abundance at 10 uM measured at 16 hrs by Western blot analysis (reference value: 1); format: cell-based; procedure, shortened: as §2
[24] = target: T1, Protein cereblon/Induced myeloid leukemia cell differentiation protein Mcl-1; test: Induction of CRBN-mediated Mcl-1 degradation in human HeLa cells assessed as relative abundance at 10 uM measured at 20 hrs by Western blot analysis (reference value: 1); format: cell-based; procedure, shortened: as §2
[25] = target: T1, Protein cereblon/Induced myeloid leukemia cell differentiation protein Mcl-1; test: Induction of CRBN-mediated Mcl-1 degradation in human HeLa cells assessed as relative abundance at 10 uM measured at 24 hrs by Western blot analysis (reference value: 1); format: cell-based; procedure, shortened: as §2
[26] = target: T2, Protein cereblon/Apoptosis regulator Bcl-2; test: Induction of CRBN-mediated Bcl-2 degradation in human HeLa cells assessed as relative abundance at 10 uM measured at 2 hrs by Western blot analysis (reference value: 1); format: cell-based; procedure, shortened: as §2
[27] = target: T2, Protein cereblon/Apoptosis regulator Bcl-2; test: Induction of CRBN-mediated Bcl-2 degradation in human HeLa cells assessed as relative abundance at 10 uM measured at 4 hrs by Western blot analysis (reference value: 1); format: cell-based; procedure, shortened: as §2
[28] = target: T2, Protein cereblon/Apoptosis regulator Bcl-2; test: Induction of CRBN-mediated Bcl-2 degradation in human HeLa cells assessed as relative abundance at 10 uM measured at 8 hrs by Western blot analysis (reference value: 1); format: cell-based; procedure, shortened: as §2
[29] = target: T2, Protein cereblon/Apoptosis regulator Bcl-2; test: Induction of CRBN-mediated Bcl-2 degradation in human HeLa cells assessed as relative abundance at 10 uM measured at 16 hrs by Western blot analysis (reference value: 1); format: cell-based; procedure, shortened: as §2
[30] = target: T2, Protein cereblon/Apoptosis regulator Bcl-2; test: Induction of CRBN-mediated Bcl-2 degradation in human HeLa cells assessed as relative abundance at 10 uM measured at 24 hrs by Western blot analysis (reference value: 1); format: cell-based; procedure, shortened: as §2
[31] = target: T2, Protein cereblon/Apoptosis regulator Bcl-2; test: Induction of CRBN-mediated Bcl-2 degradation in human HeLa cells measured at 12 hrs by Western blot analysis; format: cell-based
Target sequence in this assay (P10415 whole entry): as the sequence (P10415 whole entry, the tested form may be a part) above
Target sequence in this assay (Q96SW2 whole entry): as the sequence (Q96SW2 whole entry, looked up, the tested form may be a part) above

HeLa = test: Induction of CRBN-mediated tubulin degradation in human HeLa cells at 10 uM incubated for 12 hrs by Western blot analysis; format: cell-based
Procedure, shortened: (§3)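 HeLa cells (DMEM, 10% FBS, 37 °C, 5% CO2) treated 12 h with compound (10 µM, or 0–10 µM gradient; time course 0–24 h at 10 µM). Lysis in NP-40 buffer with protease inhibitors, equal protein loaded for SDS-PAGE and immunoblotting. Bands quantified relative to DMSO control. n=3 independent samples.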

[32] = target: T2, Protein cereblon/Apoptosis regulator Bcl-2; test: Induction of CRBN-mediated Bcl-2 degradation in human HeLa cells at 10 uM pretreated with proteasome inhibitor MG-132 followed by compound addition by Western blot analysis; format: cell-based
[33] = target: T2, Protein cereblon/Apoptosis regulator Bcl-2; test: Induction of CRBN-mediated Bcl-2 degradation in human HeLa cells at 10 uM pretreated with Bcl-2 inhibitor Nap-1 followed by compound addition by Western blot analysis; format: cell-based
[34] = target: T2, Protein cereblon/Apoptosis regulator Bcl-2; test: Induction of CRBN-mediated Bcl-2 degradation in human HeLa cells at 10 uM pretreated with CRBN inhibitor pomalidomide followed by compound addition by Western blot analysis; format: cell-based
[35] = target: T2, Protein cereblon/Apoptosis regulator Bcl-2; test: Protac activity at CRBN/Bcl-2 in human HeLa cell lysates assessed as ternary complex formation by Western blot analysis based pull-down assay; format: subcellular; conditions: Lysate
Procedure, shortened: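 HeLa lysate (25×10^6 cells, 1% Triton X-100 IP buffer), 1 mg total protein, incubated overnight with 1 µg CRBN antibody across a compound concentration gradient. Capture on protein A+G agarose, three Triton washes, boiled in loading buffer. Mcl-1, Bcl-2 and CRBN detected by immunoblotting. n=3 independent samples.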

[36] = target: T1, Protein cereblon/Induced myeloid leukemia cell differentiation protein Mcl-1; test: Induction of CRBN-mediated Mcl-1 degradation in human HeLa cells by Western blot analysis; format: cell-based; procedure, shortened: as §3
NCI-H23 = test: Cytotoxicity against human H23 cells incubated for 24 hrs by CCK8 assay; format: functional, cell-based
Procedure, shortened: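 H23 cells seeded at 4 × 10^4 per mL in RPMI with 10% FBS, L-glutamine and pen/strep. Treated 24 h at various concentrations or with DMSO vehicle (0.05%). Viability read by CCK8 and normalized against cell-free background and untreated cultures; mean ± s.e.m., n=3.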

Protein cereblon/E3 ubiquitin-protein ligase Mdm2 (Homo sapiens), sequence (Q00987 whole entry, looked up): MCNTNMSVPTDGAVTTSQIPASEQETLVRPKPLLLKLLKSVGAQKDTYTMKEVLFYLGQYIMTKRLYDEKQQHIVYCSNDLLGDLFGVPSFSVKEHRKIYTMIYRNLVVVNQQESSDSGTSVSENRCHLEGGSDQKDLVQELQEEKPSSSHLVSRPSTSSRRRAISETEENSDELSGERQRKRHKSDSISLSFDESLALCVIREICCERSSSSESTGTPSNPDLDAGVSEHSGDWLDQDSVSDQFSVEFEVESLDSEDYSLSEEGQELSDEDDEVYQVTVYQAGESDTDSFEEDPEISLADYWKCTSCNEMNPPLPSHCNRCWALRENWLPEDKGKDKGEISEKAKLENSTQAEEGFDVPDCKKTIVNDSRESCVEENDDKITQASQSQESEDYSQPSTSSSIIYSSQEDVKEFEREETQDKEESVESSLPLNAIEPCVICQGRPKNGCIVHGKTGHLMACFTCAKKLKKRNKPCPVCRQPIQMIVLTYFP
Protein cereblon/E3 ubiquitin-protein ligase Mdm2 (Homo sapiens), sequence (Q96SW2 whole entry, looked up): as the sequence (Q96SW2 whole entry, looked up, the tested form may be a part) above

- Activity [1]: inactive
- Activity [2]: inactive
- IC50 [3]: 11.8 µM
- IC50 [4]: 4.94 µM
- fold change (FC) [5]: 0.9 to 1
- fold change (FC) [6]: 1
- fold change (FC) [7]: 0.1
- fold change (FC) [8]: 0.9
- Activity [9]: Dose-dependent effect
- Activity [10]: 10%
- Activity [11]: 90%
- fold change (FC) [12]: 0.5
- fold change (FC) [13]: 0.9
- fold change (FC) [14]: 1
- fold change (FC) [15]: 1
- fold change (FC) [16]: 1
- fold change (FC) [17]: 1.2
- fold change (FC) [18]: 1.1
- Activity [19]: Tde
- fold change (FC) [20]: 1
- fold change (FC) [21]: 1
- fold change (FC) [22]: 1
- fold change (FC) [23]: 1.1
- fold change (FC) [24]: 1
- fold change (FC) [25]: 0.8
- fold change (FC) [26]: 0.8
- fold change (FC) [27]: 0.6
- fold change (FC) [28]: 0.3
- fold change (FC) [29]: 0.7
- fold change (FC) [30]: 1
- DC50 [31]: 3 µM
- Activity [32]: inactive
- Activity [33]: inactive
- Activity [34]: inactive
- Activity [35]: Dose-dependent effect
SMILES: O=C(CCCCC(=O)NCCN1C(=O)c2cccc3c(Sc4ccc(Br)cc4)ccc(c23)C1=O)NCCOCCOCCNc1cccc2c1C(=O)N(C1CCC(=O)NC1=O)C2=O (stereo not drawn)
- Activity (HeLa): inactive

- Activity [36]: inactive
SMILES: CN1C(=O)CCC(N2C(=O)c3cccc(NCCCCCCNC(=O)CCCCC(=O)NCCN4C(=O)c5cccc6c(Sc7ccc(Br)cc7)ccc(c56)C4=O)c3C2=O)C1=O (stereo not drawn)
- Activity (NCI-H23): Active
